{"source": "ChEMBL document CHEMBL1142883", "about": "“New polyamine-sensitive inhibitors of the NMDA receptor: syntheses and pharmacological evaluation” (Eur J Med Chem, 2007)", "key": {"[1]": {"target": "Glutamate NMDA receptor", "assay": "Displacement of [3H]MK-801 from rat brain NMDA receptor", "in_short": "(§1)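 [³H]MK-801 at 5 nM is bound to rat brain membranes, with the co-agonists glutamic acid and glycine added. Incubation lasts 2 h, close to equilibrium. Nonspecific binding is binding to closed channels: no glutamate or glycine, with D-APV and 5,7-DCKA added. The standard buffer is 50 mM Tris, switched to 10 mM Tris for buffer-sensitive inhibition. Replicate counts are given per value.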"}, "[2]": {"target": "Glutamate NMDA receptor", "assay": "Displacement of [3H]MK801 from rat brain NMDA receptor in presence of 30 uM spermine", "in_short": "as §1"}, "[3]": {"target": "Glutamate NMDA receptor", "assay": "Displacement of [3H]MK-801 from NMDA receptor in rat brain in presence of 100 uM spermine", "type": "tissue-based", "in_short": "as §1"}, "[4]": {"target": "Glutamate NMDA receptor", "assay": "Stimulation of [3H]MK-801 binding to rat brain NMDA receptor", "in_short": "as §1"}}, "note": "pEC50, pIC50: −log10 of the molar value."}
{"smiles": "NCCCCCCCCc1ccc(CCCCN)s1", "values": [{"measurement": "pIC50", "setting": "[1]", "value": 6.27}, {"measurement": "spermine attenuation ratio", "setting": "[2]", "value": 15.1}, {"measurement": "spermine attenuation ratio", "setting": "[3]", "value": 8.84}]}
{"smiles": "N=C(N)NCCCCCCc1ccc(CCNC(=N)N)s1", "values": [{"measurement": "pIC50", "setting": "[1]", "value": 5.98}, {"measurement": "spermine attenuation ratio", "setting": "[2]", "value": 23.4}]}
{"smiles": "NCCCCCCCCc1ccc(CCCN)s1", "values": [{"measurement": "pIC50", "setting": "[1]", "value": 5.26}, {"measurement": "spermine attenuation ratio", "setting": "[2]", "value": 9.57}]}
{"smiles": "CN(C)CCCCCCCCc1ccc(CCCCN(C)C)s1", "values": [{"measurement": "pIC50", "setting": "[1]", "value": 3.45}, {"measurement": "spermine attenuation ratio", "setting": "[3]", "value": 2.79}]}
{"smiles": "CNCCCCCCCCc1ccc(CCCCNC)s1", "values": [{"measurement": "pIC50", "setting": "[1]", "value": 5.28}, {"measurement": "spermine attenuation ratio", "setting": "[3]", "value": 7.7}]}
{"smiles": "NCCCCc1ccc(CCCCNCCCN)s1", "values": [{"measurement": "pIC50", "setting": "[1]", "value": 5.28}, {"measurement": "spermine attenuation ratio", "setting": "[2]", "value": 29}]}
{"smiles": "CNCCCCCCCCc1ccc(CC2CCNCC2)s1", "values": [{"measurement": "pIC50", "setting": "[1]", "value": 5.61}, {"measurement": "spermine attenuation ratio", "setting": "[3]", "value": 8.58}]}
{"smiles": "N=C(N)NCCCCCCCCc1ccc(CCCCNC(=N)N)s1", "values": [{"measurement": "pIC50", "setting": "[1]", "value": 6.11}, {"measurement": "spermine attenuation ratio", "setting": "[2]", "value": 3.95}]}
{"smiles": "Cc1cc(CCCCCCCCN)sc1CCCCN", "values": [{"measurement": "pIC50", "setting": "[1]", "value": 5.97}, {"measurement": "spermine attenuation ratio", "setting": "[3]", "value": 4.07}]}
{"smiles": "c1ccc(CNCCCCCCCCc2ccc(CCCCNCc3ccccc3)s2)cc1", "values": [{"measurement": "pIC50", "setting": "[1]", "value": 5.06}, {"measurement": "spermine attenuation ratio", "setting": "[3]", "value": 0.98}]}
{"smiles": "NCCCCCCCCc1ccc(CCCCN)cc1", "values": [{"measurement": "pIC50", "setting": "[1]", "value": 6.06}, {"measurement": "spermine attenuation ratio", "setting": "[3]", "value": 7.95}]}
{"smiles": "NCCCCc1ccc(CCCCNC(=O)CCN)s1", "values": [{"measurement": "pIC50", "setting": "[1]", "value": 5.92}, {"measurement": "spermine attenuation ratio", "setting": "[2]", "value": 51.4}]}
{"smiles": "NCCCCc1ccc(CCCCN(Cc2ccccc2)C(=O)C[C@@H](N)Cc2ccccc2)s1", "values": [{"measurement": "pIC50", "setting": "[1]", "value": 4.87}, {"measurement": "spermine attenuation ratio", "setting": "[2]", "value": 1.71}]}
{"smiles": "NCCCCc1ccc(CCNCCNCCN)s1", "values": [{"measurement": "pIC50", "setting": "[1]", "value": 3.55}, {"measurement": "pEC50", "setting": "[4]", "value": 5.72}]}
{"smiles": "NCCCCc1ccc(CCNC(=O)CNC(=O)CN)s1", "values": [{"measurement": "pIC50", "setting": "[1]", "value": 3.95}, {"measurement": "spermine attenuation ratio", "setting": "[2]", "value": 5.48}]}
{"smiles": "CCCNCCCCCCCCc1ccc(CCCCNCCC)s1", "values": [{"measurement": "pIC50", "setting": "[1]", "value": 3.94}, {"measurement": "spermine attenuation ratio", "setting": "[3]", "value": 2.98}]}
{"smiles": "N=C(N)NCCCCCCCc1ccc(CCCNC(=N)N)s1", "values": [{"measurement": "pIC50", "setting": "[1]", "value": 6.13}, {"measurement": "spermine attenuation ratio", "setting": "[2]", "value": 7.47}]}
{"smiles": "N=C(N)NCCCCCCCCc1ccc(CCCNC(=N)N)s1", "values": [{"measurement": "pIC50", "setting": "[1]", "value": 6.51}, {"measurement": "spermine attenuation ratio", "setting": "[2]", "value": 6.29}]}
{"smiles": "NCCCCC#CCCCCCCCCN", "values": [{"measurement": "pIC50", "setting": "[1]", "value": 5.17}, {"measurement": "spermine attenuation ratio", "setting": "[3]", "value": 5.38}]}
{"smiles": "NCCCCc1ccc(Cc2ccc(CCCCN)s2)s1", "values": [{"measurement": "pIC50", "setting": "[1]", "value": 5.75}, {"measurement": "spermine attenuation ratio", "setting": "[2]", "value": 16.8}]}
{"smiles": "NCCCCCCCCNC(=O)CCN", "values": [{"measurement": "pIC50", "setting": "[1]", "value": 4.28}, {"measurement": "spermine attenuation ratio", "setting": "[2]", "value": 75}]}
{"smiles": "CC(CN)C(=O)NCCCCc1ccc(CCCCN)s1", "note": "(stereo unspecified)", "values": [{"measurement": "pIC50", "setting": "[1]", "value": 4.61}, {"measurement": "spermine attenuation ratio", "setting": "[2]", "value": 10.3}]}
{"smiles": "NCCCCCCCCc1ccc(Cc2ccccc2CN)s1", "values": [{"measurement": "pIC50", "setting": "[1]", "value": 5.95}, {"measurement": "spermine attenuation ratio", "setting": "[3]", "value": 2.96}]}
{"smiles": "NCCCCc1ccc(CCCCNC(=O)CC(N)c2ccccc2)s1", "note": "(stereo unspecified)", "values": [{"measurement": "pIC50", "setting": "[1]", "value": 5.17}, {"measurement": "spermine attenuation ratio", "setting": "[2]", "value": 15}]}
{"smiles": "CC(N)CC(=O)NCCCCc1ccc(CCCCN)s1", "note": "(stereo unspecified)", "values": [{"measurement": "pIC50", "setting": "[1]", "value": 5.66}, {"measurement": "spermine attenuation ratio", "setting": "[2]", "value": 65.4}]}
{"smiles": "NCCCCc1ccc(CCCCN(CC[C@@H](N)Cc2ccccc2)Cc2ccccc2)s1", "values": [{"measurement": "pIC50", "setting": "[1]", "value": 5.02}, {"measurement": "spermine attenuation ratio", "setting": "[2]", "value": 1.66}]}
{"smiles": "NCCCCCCCCCCCCN", "values": [{"measurement": "pIC50", "setting": "[1]", "value": 5.15}, {"measurement": "spermine attenuation ratio", "setting": "[2]", "value": 34.6}]}
{"smiles": "NCCCCCCCCCCCCCCN", "values": [{"measurement": "pIC50", "setting": "[1]", "value": 5.28}, {"measurement": "spermine attenuation ratio", "setting": "[3]", "value": 6.94}]}
{"smiles": "C=CCNCCCCCCCCc1ccc(CCCCNCC=C)s1", "values": [{"measurement": "pIC50", "setting": "[1]", "value": 4.88}, {"measurement": "spermine attenuation ratio", "setting": "[3]", "value": 6.57}]}
{"smiles": "NCCCCc1ccc(CCOCCOCCN)s1", "values": [{"measurement": "pIC50", "setting": "[1]", "value": 5.38}, {"measurement": "spermine attenuation ratio", "setting": "[2]", "value": 16.8}]}
{"smiles": "NCCCCCCCCc1ccc(CC2CCNCC2)s1", "values": [{"measurement": "pIC50", "setting": "[1]", "value": 6.20}, {"measurement": "spermine attenuation ratio", "setting": "[3]", "value": 9.07}]}
{"smiles": "CN(C)CCCCCCCCc1ccc(CC2CCNCC2)s1", "values": [{"measurement": "pIC50", "setting": "[1]", "value": 4.82}, {"measurement": "spermine attenuation ratio", "setting": "[3]", "value": 7.67}]}
{"smiles": "Cc1cc(CCCCN)sc1CCCCCCCCN", "values": [{"measurement": "pIC50", "setting": "[1]", "value": 5.79}, {"measurement": "spermine attenuation ratio", "setting": "[3]", "value": 3.9}]}
{"smiles": "CCc1cc(CCCCN)sc1CCCCCCCCN", "values": [{"measurement": "pIC50", "setting": "[1]", "value": 5.49}, {"measurement": "spermine attenuation ratio", "setting": "[3]", "value": 2.67}]}
{"smiles": "NCCCCc1ccc(CCCCNC(=O)C(CN)c2ccccc2)s1", "note": "(stereo unspecified)", "values": [{"measurement": "pIC50", "setting": "[1]", "value": 4.93}, {"measurement": "spermine attenuation ratio", "setting": "[2]", "value": 10.1}]}
